From ChEMBL document CHEMBL1629686, “Substrate selectivity and a novel role in inhibitor discrimination by residue 237 in the KPC-2 beta-lactamase” (Antimicrob Agents Chemother, 2010)
Converted amounts (≈) assume the structure as drawn.

Assays:
Klebsiella pneumoniae [1] = experiment: Ratio of Ki for Klebsiella pneumoniae 1534 beta-lactamase KPC-2 T237S mutant to Ki for Klebsiella pneumoniae wild type beta-lactamase KPC-2 by competitive assay
Summary of the method: (§1)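 Direct competition assay at steady state with purified enzyme at 10 nM. Inhibitor was varied from 5 μM to 5 mM, with nitrocefin 100 μM final as reporter substrate. 1/v0 was plotted against [I], and Ki(observed) was taken as y-intercept divided by slope. This was corrected by 1 + [S]/Km(nitrocefin).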

[2] = Inhibition of Klebsiella pneumoniae 1534 beta-lactamase KPC-2 T237A mutant by competitive assay; summary of the method: as §1
[3] = Inhibition of Klebsiella pneumoniae 1534 beta-lactamase KPC-2 T237S mutant by competitive assay; summary of the method: as §1
Klebsiella pneumoniae [4] = experiment: Ratio of Ki for Klebsiella pneumoniae 1534 beta-lactamase KPC-2 T237A mutant to Ki for wild type Klebsiella pneumoniae beta-lactamase KPC-2 by competitive assay
Escherichia coli [5] = experiment: Antimicrobial activity against Escherichia coli DH10B harboring beta-lactamase KPC-2 T237Y mutant by agar dilution method; type: functional; details: K-12 DH10B
Summary of the method: (§2)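 LB agar dilution MICs followed CLSI criteria, with inocula applied by Steers replicator. […] Piperacillin-tazobactam was tested at an 8:1 ratio. Wild-type and mutant blaKPC-2 were carried on pBC SK(+), or wild type on pBR322-catI, in E. coli DH10B.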

Klebsiella pneumoniae [6] = experiment: Ratio of Kcat/Km for Klebsiella pneumoniae 1534 beta-lactamase KPC-2 T237S mutant by spectrophotometric analysis
Summary of the method: (§3)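 Purified KPC-2 variant enzymes (periplasmic lysate from E. coli, preparative isoelectric focusing). Hydrolysis followed by diode-array spectrophotometry in 10 mM PBS, pH 7.4, room temperature. Enzyme at 10 nM with substrate in molar excess for pseudo-first-order conditions. Vmax and Km came from a nonlinear least-squares Michaelis-Menten fit.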

Escherichia coli [7] = experiment: Antimicrobial activity against Escherichia coli DH10B harboring plasmid […] by agar dilution method; type: functional; details: K-12 DH10B; summary of the method: as §2
Escherichia coli [8] = experiment: Antimicrobial activity against Escherichia coli DH10B harboring beta-lactamase KPC-2 T237K mutant by agar dilution method; type: functional; details: K-12 DH10B; summary of the method: as §2
Escherichia coli [9] = experiment: Antimicrobial activity against Escherichia coli DH10B harboring beta-lactamase KPC-2 T237S mutant by agar dilution method; type: functional; details: K-12 DH10B; summary of the method: as §2
Escherichia coli [10] = experiment: Antimicrobial activity against Escherichia coli DH10B harboring beta-lactamase KPC-2 T237C mutant by agar dilution method; type: functional; details: K-12 DH10B; summary of the method: as §2
Escherichia coli [11] = experiment: Antimicrobial activity against Escherichia coli DH10B harboring beta-lactamase KPC-2 T237M mutant by agar dilution method; type: functional; details: K-12 DH10B; summary of the method: as §2
Klebsiella pneumoniae [12] = experiment: Selectivity index, Ratio of Kcat/Km for Klebsiella pneumoniae 1534 beta-lactamase KPC-2 T237S mutant to ratio of Kcat/Km for Klebsiella pneumoniae 1534 beta-lactamase KPC-2 by spectrophotometric analysis
Summary of the method: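 Kinetics used purified enzymes in 10 mM PBS, pH 7.4, room temperature, with 10 nM enzyme and substrate in excess. Km and Vmax came from a Michaelis-Menten fit. kcat/Km of the variant was compared with wild type as ΔΔG = −RT ln of the kcat/Km ratio.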

Klebsiella pneumoniae [13] = experiment: Activity of Klebsiella pneumoniae 1534 beta-lactamase KPC-2 T237S mutant by spectrophotometric analysis; summary of the method: as §3
Escherichia coli [14] = experiment: Antimicrobial activity against Escherichia coli DH10B harboring beta-lactamase KPC-2 T237G mutant by agar dilution method; type: functional; details: K-12 DH10B; summary of the method: as §2
Escherichia coli [15] = experiment: Antimicrobial activity against Escherichia coli DH10B harboring beta-lactamase KPC-2 T237A mutant by agar dilution method; type: functional; details: K-12 DH10B; summary of the method: as §2
Escherichia coli [16] = experiment: Antimicrobial activity against Escherichia coli DH10B harboring beta-lactamase KPC-2 T237I mutant by agar dilution method; type: functional; details: K-12 DH10B; summary of the method: as §2
Escherichia coli [17] = experiment: Antimicrobial activity against Escherichia coli DH10B harboring beta-lactamase KPC-2 T237W mutant by agar dilution method; type: functional; details: K-12 DH10B; summary of the method: as §2
Escherichia coli [18] = experiment: Antimicrobial activity against Escherichia coli DH10B harboring beta-lactamase KPC-2 T237P mutant by agar dilution method; type: functional; details: K-12 DH10B; summary of the method: as §2
Escherichia coli [19] = experiment: Antimicrobial activity against Escherichia coli DH10B harboring beta-lactamase KPC-2 T237Q mutant by agar dilution method; type: functional; details: K-12 DH10B; summary of the method: as §2
Escherichia coli [20] = experiment: Antimicrobial activity against Escherichia coli DH10B harboring plasmid pBC SK(+) carrying wild type beta-lactamase KPC-2 by agar dilution method; type: functional; details: K-12 DH10B; summary of the method: as §2
Escherichia coli [21] = experiment: Antimicrobial activity against Escherichia coli DH10B harboring beta-lactamase KPC-2 T237V mutant by agar dilution method; type: functional; details: K-12 DH10B; summary of the method: as §2
Escherichia coli [22] = experiment: Antimicrobial activity against Escherichia coli DH10B harboring beta-lactamase KPC-2 T237R mutant by agar dilution method; type: functional; details: K-12 DH10B; summary of the method: as §2
Klebsiella pneumoniae [23] = experiment: Activity of Klebsiella pneumoniae 1534 beta-lactamase KPC-2 T237A mutant by spectrophotometric analysis; summary of the method: as §3
Escherichia coli [24] = experiment: Antimicrobial activity against Escherichia coli DH10B harboring beta-lactamase KPC-2 T237E mutant by agar dilution method; type: functional; details: K-12 DH10B; summary of the method: as §2
Klebsiella pneumoniae [25] = experiment: Antimicrobial activity against Klebsiella pneumoniae 1534 expressing beta-lactamase KPC-2 by agar dilution method; type: functional
Summary of the method: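 MICs were determined by LB agar dilution following CLSI criteria, with a Steers replicator. […] Piperacillin-tazobactam was kept at an 8:1 ratio.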

Escherichia coli [26] = experiment: Antimicrobial activity against Escherichia coli DH10B by agar dilution method; type: functional; details: K-12 DH10B; summary of the method: as §2
Escherichia coli [27] = experiment: Antimicrobial activity against Escherichia coli DH10B harboring beta-lactamase KPC-2 T237F mutant by agar dilution method; type: functional; details: K-12 DH10B; summary of the method: as §2
Escherichia coli [28] = experiment: Antimicrobial activity against Escherichia coli DH10B harboring beta-lactamase KPC-2 T237N mutant by agar dilution method; type: functional; details: K-12 DH10B; summary of the method: as §2
Escherichia coli [29] = experiment: Antimicrobial activity against Escherichia coli DH10B harboring plasmid pBR322-catI carrying beta-lactamase KPC-2 by agar dilution method; type: functional; details: K-12 DH10B; summary of the method: as §2
Escherichia coli [30] = experiment: Antimicrobial activity against Escherichia coli DH10B harboring beta-lactamase KPC-2 T237H mutant by agar dilution method; type: functional; details: K-12 DH10B; summary of the method: as §2
Escherichia coli [31] = experiment: Antimicrobial activity against Escherichia coli DH10B harboring beta-lactamase KPC-2 T237L mutant by agar dilution method; type: functional; details: K-12 DH10B; summary of the method: as §2
Escherichia coli [32] = experiment: Antimicrobial activity against Escherichia coli DH10B harboring beta-lactamase KPC-2 T237D mutant by agar dilution method; type: functional; details: K-12 DH10B; summary of the method: as §2

O=C(O)[C@H]1/C(=C/CO)O[C@@H]2CC(=O)N21 [CLAVULANIC ACID]
fold change (FC) (Klebsiella pneumoniae [1]): 1.7
Ki [2]: 55 µM
Ki [3]: 13 µM
fold change (FC) (Klebsiella pneumoniae [4]): 5

CO/N=C(\C(=O)N[C@@H]1C(=O)N2C(C(=O)O)=C(COC(C)=O)CS[C@H]12)c1csc(N)n1 [CEFOTAXIME]
MIC (Escherichia coli [5]): 0.06 µg/mL (≈ 0.132 µM)
kcat/Km (Klebsiella pneumoniae [6]): 260000 M⁻¹ s⁻¹
MIC (Escherichia coli [7]): 0.06 µg/mL (≈ 0.132 µM)
MIC (Escherichia coli [8]): 0.06 µg/mL (≈ 0.132 µM)
MIC (Escherichia coli [9]): 1 µg/mL (≈ 2.2 µM)
MIC (Escherichia coli [10]): 0.06 µg/mL (≈ 0.132 µM)
MIC (Escherichia coli [11]): 0.06 µg/mL (≈ 0.132 µM)
fold change (FC) (Klebsiella pneumoniae [12]): 2.7
Km (Klebsiella pneumoniae [13]): 168 µM
kcat (Klebsiella pneumoniae [13]): 43 s⁻¹
MIC (Escherichia coli [14]): 0.06 µg/mL (≈ 0.132 µM)
MIC (Escherichia coli [15]): 0.06 µg/mL (≈ 0.132 µM)
MIC (Escherichia coli [16]): 0.06 µg/mL (≈ 0.132 µM)
MIC (Escherichia coli [17]): 0.06 µg/mL (≈ 0.132 µM)
MIC (Escherichia coli [18]): 0.06 µg/mL (≈ 0.132 µM)
MIC (Escherichia coli [19]): 0.06 µg/mL (≈ 0.132 µM)
MIC (Escherichia coli [20]): 2 µg/mL (≈ 4.39 µM)
MIC (Escherichia coli [21]): 0.06 µg/mL (≈ 0.132 µM)
MIC (Escherichia coli [22]): 0.06 µg/mL (≈ 0.132 µM)
kcat (Klebsiella pneumoniae [23]): < 0.1 s⁻¹
MIC (Escherichia coli [24]): 0.06 µg/mL (≈ 0.132 µM)
MIC (Klebsiella pneumoniae [25]): 16 µg/mL (≈ 35.1 µM)
MIC (Escherichia coli [26]): 0.06 µg/mL (≈ 0.132 µM)
MIC (Escherichia coli [27]): 0.06 µg/mL (≈ 0.132 µM)
MIC (Escherichia coli [28]): 0.06 µg/mL (≈ 0.132 µM)
MIC (Escherichia coli [29]): 8 µg/mL (≈ 17.6 µM)
MIC (Escherichia coli [30]): 0.06 µg/mL (≈ 0.132 µM)
MIC (Escherichia coli [31]): 0.06 µg/mL (≈ 0.132 µM)
MIC (Escherichia coli [32]): 0.125 µg/mL (≈ 0.274 µM)
